Active and inactive are the calls of the source.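 The calls were made as follows: active = AC50 at or below twice the top valid dose for that sample, with falling signal; inconclusive = flat curve with inhibition of 30 to 70%, or poor fit; inactive = activity in the wrong direction, plus the rest.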

Scavenger receptor class B member 1 (Mus musculus), sequence (Q61009 whole entry, looked up): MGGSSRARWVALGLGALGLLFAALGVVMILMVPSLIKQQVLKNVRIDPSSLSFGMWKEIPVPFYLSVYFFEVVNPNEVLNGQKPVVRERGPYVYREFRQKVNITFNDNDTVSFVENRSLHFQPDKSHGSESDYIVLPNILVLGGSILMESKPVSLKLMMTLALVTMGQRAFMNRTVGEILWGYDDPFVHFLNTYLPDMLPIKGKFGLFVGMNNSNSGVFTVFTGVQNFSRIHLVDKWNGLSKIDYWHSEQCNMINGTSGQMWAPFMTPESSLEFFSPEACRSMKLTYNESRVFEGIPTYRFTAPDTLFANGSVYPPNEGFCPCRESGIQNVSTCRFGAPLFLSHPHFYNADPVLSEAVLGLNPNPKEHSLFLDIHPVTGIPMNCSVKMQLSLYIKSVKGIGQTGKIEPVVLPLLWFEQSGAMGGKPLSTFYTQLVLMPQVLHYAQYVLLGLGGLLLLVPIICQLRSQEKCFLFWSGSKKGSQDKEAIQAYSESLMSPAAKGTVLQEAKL

The first assay has as its target Scavenger receptor class B member 1 (Mus musculus) (UniProt Q61009). Description: SR-BI mediated DiI-HDL lipid uptake blockers – ldlA[mSR-BI] CHO cells, fluorescence plate reader, dry powder, set 8, dose response (AID 602285). To be noted: 3 h. The method, boiled down:
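Material: CHO ldlA cells overexpressing mouse SR-BI; detection: bottom-read DiI fluorescence after PBS washes, excitation 550 nm, emission 595 nm; schedule: 3 h uptake at 37 °C; controls: DMSO as neutral control, BLT-1 as inhibitor control; medium: Ham's F12, fatty acid-free BSA, HEPES pH 7.4; compound: pin-transferred compounds, dose series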
Consider `C[C@@H]1CN([C@@H](C)CO)C(=O)c2cc(NC(=O)Cc3cn(C)c4ccccc34)ccc2O[C@@H]1CN(C)S(=O)(=O)c1ccc(Cl)cc1`, for which the AC50 (usually the midpoint of the concentration-response curve, whichever way the signal moves) is 10 µM.

For the molecule `C[C@@H]1CN([C@H](C)CO)C(=O)c2cc(NC(=O)Cc3cn(C)c4ccccc34)ccc2O[C@H]1CN(C)Cc1ccc(C(=O)Nc2ccccc2N)cc1`, the AC50 was 1.72 µM.

Regarding `O=C(C[C@H]1CC[C@H](NC(=O)CC2CC2)[C@@H](CO)O1)NCc1ccc(Cl)cc1`, the AC50 is > 70 µM (inactive). Still for that read-out and setting: the result for `Cc1noc(C)c1NC(=O)N(C)C[C@H]1Oc2cc(C#CCC3CCCC3)ccc2S(=O)(=O)N([C@H](C)CO)C[C@@H]1C` reads 0.094 µM; that for `C[C@@H]1CN([C@H](C)CO)C(=O)c2cc(NC(=O)Cc3cn(C)c4ccccc34)ccc2O[C@@H]1CN(C)S(=O)(=O)c1ccc(Cl)cc1`, 11.5 µM.

With `C[C@@H]1CN([C@H](C)CO)C(=O)c2cc(NC(=O)Cc3cn(C)c4ccccc34)ccc2O[C@H]1CN(C)C(=O)Nc1cccc2ccccc12`, the AC50 is 8.3 µM.

In the case of `C[C@@H]1CN([C@H](C)CO)C(=O)c2cc(NC(=O)Cc3cn(C)c4ccccc34)ccc2O[C@H]1CN(C)S(=O)(=O)c1ccc(Cl)cc1`, the AC50 was 0.174 µM.

As for `C[C@@H]1CN([C@H](C)CO)C(=O)c2cc(NC(=O)Cc3cn(C)c4ccccc34)ccc2O[C@H]1CN(C)C(=O)Nc1ccc2c(c1)OCO2`, the half-maximal activity concentration (AC50) was 4.6 µM.

On to `C[C@@H]1CN([C@H](C)CO)C(=O)c2cc(NC(=O)C3CCCCC3)ccc2O[C@H]1CN(C)S(=O)(=O)c1ccc(Cl)cc1`, for which the AC50 was 0.0304 µM. Same read-out and setting: the result for `C[C@@H]1CN([C@@H](C)CO)C(=O)Cc2cc(NS(C)(=O)=O)ccc2O[C@@H]1CN(C)Cc1ccc(C(F)(F)F)cc1` reads 22.3 µM; that for `C[C@@H]1CN([C@H](C)CO)C(=O)c2cc(NS(=O)(=O)c3cccs3)ccc2O[C@H]1CN(C)S(=O)(=O)c1ccc(Cl)cc1`, 3.77 µM. As for `C[C@@H]1CN([C@H](C)CO)C(=O)c2cc(NC(=O)Cc3cn(C)c4ccccc34)ccc2O[C@H]1CN(C)Cc1ccccc1`, the AC50 was 1.55 µM. On to `C[C@@H]1CN([C@H](C)CO)C(=O)c2cc(NS(=O)(=O)c3ccc(F)cc3)ccc2O[C@H]1CN(C)S(=O)(=O)c1ccc(Cl)cc1`, for which the concentration at half-maximal activity (AC50) was 13.7 µM.

With `C[C@@H]1CN([C@H](C)CO)C(=O)c2cc(NS(C)(=O)=O)ccc2O[C@H]1CN(C)S(=O)(=O)c1ccc(Cl)cc1`, the concentration at half-maximal activity (AC50) was 1.64 µM. The same measure, in the same setting: the result for `C[C@@H]1CN([C@H](C)CO)C(=O)c2cc(NC(=O)Cc3cn(C)c4ccccc34)ccc2O[C@H]1CN(C)C` reads 17.9 µM; that for `C[C@@H]1CN([C@H](C)CO)C(=O)c2cc(NC(=O)Cc3cn(C)c4ccccc34)ccc2O[C@H]1CN(C)S(=O)(=O)c1ccccc1`, 0.215 µM; that for `C[C@@H]1CN([C@H](C)CO)C(=O)c2cc(NC(=O)Nc3cccc4ccccc34)ccc2O[C@H]1CN(C)S(=O)(=O)c1ccc(Cl)cc1`, 0.165 µM. On the same count and under the same terms, next, `C[C@@H]1CN([C@H](C)CO)C(=O)c2cc(NC(=O)Cc3cn(C)c4ccccc34)ccc2O[C@H]1CN(C)C(=O)NC1CCCCC1`: 9.18 µM. As to `COc1ccc(S(=O)(=O)Nc2ccc3c(c2)C(=O)N([C@H](C)CO)C[C@@H](C)[C@H](CN(C)S(=O)(=O)c2ccc(Cl)cc2)O3)cc1`, the AC50 is 2.69 µM. Turning to `COc1ccc(-c2nnn(CC(=O)N(C3CCCCC3)C(C)C(=O)NC3CCCCC3)n2)cc1OC` (configuration not stated), the AC50 was 0.2 µM. In the case of `C[C@@H]1CN([C@@H](C)CO)C(=O)Cc2cc(N(C)C)ccc2O[C@@H]1CN(C)Cc1ccc(C(=O)O)cc1`, the AC50 is 34.4 µM. Turning to `C[C@@H]1CN([C@H](C)CO)C(=O)c2cc(NC(=O)Cc3cn(C)c4ccccc34)ccc2O[C@H]1CN(C)Cc1ccncc1`, the AC50 is 1.3 µM. The same measure, in the same setting: the result for `COc1ccc(CN(C)C[C@@H]2Oc3ccc(NC(=O)Cc4cn(C)c5ccccc45)cc3C(=O)N([C@H](C)CO)C[C@H]2C)cc1` reads 2.55 µM; that for `Cc1noc(C)c1NC(=O)Nc1ccc2c(c1)C(=O)N([C@H](C)CO)C[C@@H](C)[C@H](CN(C)S(=O)(=O)c1ccc(Cl)cc1)O2`, 7.1 µM.

Still in this assay, the particulars now being: 3 h, at 35 µM (top of the series).
Take `CCCNC(=O)N(C)C[C@@H]1Oc2cc(-c3cncnc3)ccc2S(=O)(=O)N([C@@H](C)CO)C[C@@H]1C`: the “activity change, negative = inhibition” value was “inactive”.

Take `C[C@@H]1CN([C@H](C)CO)C(=O)c2cc(NS(=O)(=O)c3ccc(Cl)cc3)ccc2O[C@H]1CN(C)S(=O)(=O)c1ccc(Cl)cc1`: the “activity change, negative = inhibition” value was “inactive”. On the same count and under the same terms, the result for `C[C@@H]1CN([C@@H](C)CO)C(=O)Cc2cc(NS(=O)(=O)c3cn(C)cn3)ccc2O[C@@H]1CN(C)Cc1ccc(Cl)c(Cl)c1` reads “inactive”. The same measure, in the same setting: the result for `C[C@@H]1CN([C@H](C)CO)S(=O)(=O)c2ccc(C3=CCCCC3)cc2O[C@@H]1CN(C)C(=O)Nc1ccc2c(c1)OCO2` reads “inactive”; that for `C[C@@H]1CN([C@@H](C)CO)C(=O)Cc2cc(NS(=O)(=O)c3cn(C)cn3)ccc2O[C@H]1CN(C)Cc1ccc(Cl)c(Cl)c1`, “inactive”; that for `Cc1noc(C)c1S(=O)(=O)N(C)C[C@H]1Oc2c(NC(=O)c3nc4ccccc4s3)cccc2C(=O)N([C@H](C)CO)C[C@H]1C`, “inactive”. The same measure, in the same setting: the result for `C[C@@H]1CN([C@H](C)CO)C(=O)c2cc(NC(=O)Cc3cn(C)c4ccccc34)ccc2O[C@H]1CN(C)Cc1ccc(-c2ccccc2)cc1` reads “inactive”; that for `CNC[C@@H]1OCCCC[C@@H](C)Oc2ccc(NS(=O)(=O)c3ccc(Cl)cc3)cc2C(=O)N([C@H](C)CO)C[C@H]1C`, “inactive”.

For the origin of these results see PubChem BioAssay AID602285 (Broad Institute, 2012).
